Measured values: article PMC11166183 (Inorganic chemistry, 2024)
Where two headings read alike, the source gives them in different places.

Columns and labels:
A549 cells = assay: Dark cytotoxicity and photocytotoxicity in normoxia, resazurin cell viability; format: cell-based, human
Outline: (§1)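 Cells adhered 3–5 h at 37°C, then were dosed at 1 nM to 300 μM. After a 13–22 h DLI, light plates received 100 J cm−2 of broadband visible (400–700 nm, 21 mW cm−2), green (523 nm) or red (633 nm, ±2.5 nm, 18 mW cm−2) light. Dark plates stayed incubated. Viability was read by resazurin after 24 h at 37°C. EC50 came from sigmoidal fits; PI = dark EC50/light EC50.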

SK-MEL-28 cells [1] = assay: as above; format: cell-based, human
Outline: as §1

[2] = Lipophilicity by shake-flask method; format: physicochemical; conditions: chloride salts, 1-octanol / 10 mM phosphate buffer pH 7.4
SK-MEL-28 cells [3] = assay: Dark cytotoxicity and photocytotoxicity in hypoxia; format: cell-based, human; conditions: hypoxia 1% O2, regardless of light treatment
Outline: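 Cells were moved to a 1% O2 chamber for 2–3 h after adhesion, then dosed (1 nM to 300 μM). After an 18 h DLI, dissolved O2 was checked by optical probe. Light plates were sealed with low-permeability film and illuminated outside the chamber (~1.5 h). All plates were then held in normoxia (37°C, 5% CO2) for 20–23 h before resazurin read-out. EC50 came from sigmoidal fits; PI = dark/light ratio. Each run was done in triplicate.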

[4] = any light condition (visible, 523 nm, 633 nm; 100 J cm−2), normoxia
[5] = read-out: dark EC50, no light, normoxia

| Substance | EC50 (A549 cells; read-out: visible EC50, visible light 400–700 nm, 100 J cm−2, normoxia) [µM] | PI (dark EC50 / visible EC50) (A549 cells; visible light 400–700 nm, 100 J cm−2, normoxia) | drop in activity with green light versus visible light (SK-MEL-28 cells [1]; 523 nm vs visible, normoxia) [fold] | PI (dark EC50 / green EC50) (SK-MEL-28 cells [1]; 523 nm, 100 J cm−2, normoxia, representative replicate (repeat 0)) | EC50 (SK-MEL-28 cells [1]; read-out: green EC50, 523 nm, 100 J cm−2, normoxia, representative replicate (repeat 0)) [µM] | enhancement in visible photocytotoxicity relative to Ru-1T (SK-MEL-28 cells [1]; visible light, normoxia) [fold] | log Do/w [2] | photocytotoxic activity (A549 cells; [4]) | EC50 (A549 cells; [5]) [µM] | photocytotoxic activity (SK-MEL-28 cells [1]; [4]) | EC50 (SK-MEL-28 cells [1]; [5]) [µM] | photocytotoxic effect (SK-MEL-28 cells [3]) |
| --- | --- | --- | --- | --- | --- | --- | --- | --- | --- | --- | --- | --- |
| rac-[Ru(4,4′-btfmb)2(IP-2T)](Cl)2 [Ru-2T] | 1.37 | 127 | 3 | 91 | 1.9 | 36 | positive | – | – | – | – | – |
| rac-[Ru(4,4′-btfmb)3](Cl)2 [[Ru(4,4′-btfmb)3]^2+, reference compound] | – | – | – | – | – | – | – | inactive | > 300 | inactive | > 300 | no photocytotoxic effect |
